Here are results for 2 compounds from ChEMBL document CHEMBL5360543, “Designed multiple ligands for the treatment of type 2 diabetes mellitus and its complications: Discovery of (5-arylidene-4-oxo-2-thioxothiazolidin-3-yl)alkanoic acids active as novel dual-targeted PTP1B/AKR1B1 inhibitors” (Eur J Med Chem, 2023).

Molecules are shown by their SMILES. Calls of active or inactive are those of the source. No cut-off for these calls is given here.

The target in data set [1] is T1, Tyrosine-protein phosphatase non-receptor type 1 (Homo sapiens, UniProt P18031).
T1 sequence (P18031 whole entry): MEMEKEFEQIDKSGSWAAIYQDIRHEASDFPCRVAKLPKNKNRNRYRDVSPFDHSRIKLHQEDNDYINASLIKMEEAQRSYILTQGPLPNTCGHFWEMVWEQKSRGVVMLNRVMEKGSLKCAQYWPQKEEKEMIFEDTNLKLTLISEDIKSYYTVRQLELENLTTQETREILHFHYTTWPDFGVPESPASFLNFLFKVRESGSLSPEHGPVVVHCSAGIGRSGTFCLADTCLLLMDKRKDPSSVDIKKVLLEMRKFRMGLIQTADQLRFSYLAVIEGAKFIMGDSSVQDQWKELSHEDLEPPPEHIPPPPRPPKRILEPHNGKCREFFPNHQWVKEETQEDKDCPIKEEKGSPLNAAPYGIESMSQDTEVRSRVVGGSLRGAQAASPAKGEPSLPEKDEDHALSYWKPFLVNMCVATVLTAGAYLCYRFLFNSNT
In words: Inhibition of N-terminal polyHis-tagged human PTP1B1 (1 to 303 residues) expressed in Escherichia coli BL21(DE3)pLysS using pNPP as substrate by spectrophotometric analysis. The method in brief:
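His-tagged human PTP1B (1–303) from E. coli BL21(DE3)pLysS, assayed in 0.075 M β,β-dimethylglutarate pH 7.0 with 1 mM EDTA, 0.1 mM DTT and pNPP. Reaction stopped with 0.1 M KOH; p-nitrophenol read at 400 nm. IC50 from 15–16 inhibitor concentrations in triplicate, normalized to control, fitted by nonlinear regression. Single-point residual activity at 5 µM.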

Data set [2] concerns the target T2, Aldo-keto reductase family 1 member B1 (Homo sapiens, UniProt P15121). The data set can be described thus: Reversible inhibition of human recombinant AKR1B1 expressed in Escherichia coli BL21(DE3)pLysS assessed as recovery of enzyme activity using L-idose as substrate measured after extensive dialysis by NADPH oxidation based absorbance analysis. Also noted: scale not given: the % may be the effect or the level left.

The target of data set [3] is T1, Tyrosine-protein phosphatase non-receptor type 1. The data set can be described thus: Non-competitive inhibition of N-terminal polyHis-tagged human PTP1B1 (1 to 303 residues) expressed in Escherichia coli BL21(DE3)pLysS assessed as apparent dissociation constant for EI complex using pNPP as substrate by Lineweaver-Burk plot analysis. The method in brief:
(§1)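 PTP1B initial pNPP hydrolysis rates measured at seven pNPP concentrations (0.5–25 mM) and at least three inhibitor concentrations, in triplicate. Data fitted to Michaelis–Menten; KM and Vmax dependence on inhibitor analysed by Lineweaver–Burk plots.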

Data set [4] has the same target. In words: Non-competitive inhibition of N-terminal polyHis-tagged human PTP1B1 (1 to 303 residues) expressed in Escherichia coli BL21(DE3)pLysS assessed as apparent dissociation constant for ESI complex using pNPP as substrate by Lineweaver-Burk plot analysis. The method in brief:
as §1

The subject of data set [5] is C2C12. The data set can be described thus: Cytotoxicity against mouse C2C12 cells assessed as reduction in cell viability at 20 uM incubated for 24 hrs by MTT assay. The note with it: c2c12, 24 h. It counts as toxicity, cell-based. The method in brief: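 C2C12 myoblasts were differentiated for 96 h in DMEM with 2% horse serum, then held 24 h in complete medium with 20 µM compound, DMSO vehicle as control. MTT 0.5 mg/mL was added, cells lysed in DMSO, absorbance read, and values normalized to vehicle. Quadruplicate, mean ± SD (n = 4).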
On the technique in general: Tetrazolium assays rely on reduction of a dye to a coloured formazan, in cell work by metabolically active cells.

Data set [6] deals with HLE. The data set can be described thus: Cytotoxicity against human HLE cells assessed as reduction in cell viability at 2 uM incubated for 24 to 48 hrs by MTT assay. It counts as toxicity, cell-based. As to conditions: time 24-48 hrs. In a few lines:
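HLE lens epithelial B3 cells in MEM with 20% FBS at 37 °C, exposed 24 and 48 h to compound in 0.05% DMSO. Then 1 h in MTT 0.5 mg/mL in phosphate buffer pH 7.4, formazan dissolved in 0.04 N HCl/isopropanol, absorbance 563 nm. Mean ± SEM of eleven independent measurements; Student's t test versus untreated cells.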

Data set [7] deals with T2, Aldo-keto reductase family 1 member B1. In words: Inhibition of AKR1B1 in human HLE cells assessed as inhibition of glucose-induced sorbitol accumulation at 2 uM incubated for 24 hrs in presence of glucose. The class given is cell-based. The method in brief:
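HLE cells held 24 h in 75 mM D-glucose with or without 2 µM compound; 10 µM sorbinil as reference. Lysates from freeze/thaw and 10,000 × g spin were treated with perchloric acid and neutralized with KOH. Sorbitol assayed and expressed as nmol/mg protein (Bradford). Mean ± SEM of six measurements; one-way ANOVA with Tukey.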

Data set [8] is filed under the species Homo sapiens. In words: Selectivity index, ratio of IC50 for inhibition of N-terminal polyHis-tagged human recombinant TC-PTPb (1 to 415 residues) expressed in Escherichia coli BL21(DE3)pLysS to IC50 for inhibition of N-terminal polyHis-tagged human PTP1B1 (1 to 303 residues) expressed in Escherichia coli BL21(DE3)pLysS.
In data set [9] the target is T1, Tyrosine-protein phosphatase non-receptor type 1. The data set can be described thus: Mixed non-competitive inhibition of N-terminal polyHis-tagged human PTP1B1 (1 to 303 residues) expressed in Escherichia coli BL21(DE3)pLysS assessed as apparent dissociation constant for EI complex using pNPP as substrate by Lineweaver-Burk plot analysis. In a few lines: as §1

The target is the same in data set [10]. In words: Mixed non-competitive inhibition of N-terminal polyHis-tagged human PTP1B1 (1 to 303 residues) expressed in Escherichia coli BL21(DE3)pLysS assessed as apparent dissociation constant for ESI complex using pNPP as substrate by Lineweaver-Burk plot analysis. In a few lines: as §1

For the compound `O=C(O)CN1C(=O)/C(=C/c2cccc(OCCCCc3ccccc3)c2)SC1=S`, 4.3 µM corresponded to half-maximal inhibition in data set [1] (IC50). Also, the results for the Activity in [2], in data set [5] and in data set [6] were > 90%, “Non-Toxic” and “Non-Toxic”, respectively. Further, the results for the Ki in data set [3] and in data set [4] were 4.6 µM and 4.3 µM, respectively. Besides, the inhibition entry in [7] was “Active”.

As for `O=C(O)CCN1C(=O)/C(=C/c2cccc(OCCCCc3ccccc3)c2)SC1=S`, in data set [1], half-maximal inhibition (IC50) required 3.2 µM. In [8], the Ratio IC50 was 8. In addition, the results for the Activity in data set [2] and in [5] were > 90% and “Non-Toxic”, respectively. Further, the Ki came out at 900 nM in data set [9] and 6.6 µM in data set [10].
